Measured values: ChEMBL document CHEMBL1155884, “Sinulodurins A and B, antiproliferative and anti-invasive diterpenes from the soft coral Sinularia dura” (J Nat Prod, 2008)
pIC50: −log10 of the molar value. Active and inactive are the calls of the source.

Assays:
Staphylococcus aureus = assay: Antimicrobial activity against methicillin-resistant Staphylococcus aureus up to 50 ug/mL; format: functional, organism-based
Candida albicans = assay: Antimicrobial activity against Candida albicans up to 50 ug/mL; format: functional, organism-based
[1] = system: Mycobacterium intracellulare; assay: Antimicrobial activity against Mycobacterium intracellular up to 50 ug/mL; format: functional, organism-based
Cryptococcus neoformans = assay: Antimicrobial activity against Cryptococcus neoformans up to 50 ug/mL; format: functional, organism-based
Aspergillus fumigatus = assay: Antimicrobial activity against Aspergillus fumigatus up to 50 ug/mL; format: functional, organism-based
Homo sapiens [2] = species on record: Homo sapiens; assay: Antiinvasive activity against human PC-3M-CT+ cells at 200 uM after 48 hrs by spheroid disaggregation assay; format: functional, cell-based
Outline: (§1)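 Spheroids formed from 5 × 10^4 cells/mL in serum-free RPMI 1640 rocked in low-attachment wells at 37 °C for 2 days (150-300 µm, ~4 × 10^4 cells each). Single spheroid placed on ECM-coated well in serum-free medium, t=0 set 1 h after plating. Photographed at t=0, cultured 48 h at 37 °C, fixed, Diff-Quik stained. Migration diameter measured by micrometer minus initial diameter; given as average percent increase in surface area.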

Homo sapiens [3] = species on record: Homo sapiens; assay: Antiinvasive activity against human PC-3M-CT+ cells at 100 uM after 48 hrs by spheroid disaggregation assay; format: functional, cell-based; outline: as §1
+SA cell [4] = assay: Antiproliferative activity against mouse +SA cells assessed as cell viability at 30 uM after 4 days by MTT assay; format: functional, cell-based
Outline: (§2)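 Highly malignant +SA mouse mammary epithelial cells kept in serum-free medium with 10 ng/mL EGF and 10 µg/mL insulin as mitogens. Seeded 5 × 10^4 cells/well, 6 wells/group, fed medium with compound at 0.01-1000 µM. Viable cell number determined by MTT colorimetric assay after 4 days in culture, compared against vehicle control.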

Vero = assay: Cytotoxicity against african green monkey Vero cells; format: cell-based; settings: chlorocebus sabaeus
Homo sapiens [5] = species on record: Homo sapiens; assay: Antiinvasive activity against human PC-3M-CT+ cells at 50 uM after 48 hrs by spheroid disaggregation assay; format: functional, cell-based; outline: as §1
Pseudomonas aeruginosa = assay: Antimicrobial activity against Pseudomonas aeruginosa up to 50 ug/mL; format: functional, organism-based
Homo sapiens [6] = species on record: Homo sapiens; assay: Antiinvasive activity against human PC-3M-CT+ cells at 25 uM after 48 hrs by spheroid disaggregation assay; format: functional, cell-based; outline: as §1
Escherichia coli = assay: Antimicrobial activity against Escherichia coli up to 50 ug/mL; format: functional, organism-based
+SA cell [7] = assay: Antiproliferative activity against mouse +SA cells assessed as cell viability at 20 uM after 4 days by MTT assay; format: functional, cell-based; outline: as §2
[8] = Antiproliferative activity against mouse +SA cells assessed as cell viability after 4 days by MTT assay; format: functional, cell-based; settings: 96 h; outline: as §2

C=C1C=C2[C@@H](CC1)[C@H](C)[C@H](OC(C)=O)C[C@H]2[C@H](C)C(OC(C)=O)C(=O)C=C(C)C (stereo partly drawn) [SINULODURIN A]
active: Activity (Homo sapiens [2]) | Activity (Homo sapiens [3]) | Activity (+SA cell [4]) | Activity (Homo sapiens [5]) | Activity (Homo sapiens [6])
inactive: Activity (Staphylococcus aureus) | Activity (Candida albicans) | Activity [1] | Activity (Cryptococcus neoformans) | Activity (Aspergillus fumigatus) | Activity (Pseudomonas aeruginosa) | Activity (Escherichia coli)
Not Active: Activity (Vero)

C=C1C=C2[C@@H](CC1)[C@H](C)CC[C@H]2[C@H](C)C(OC(C)=O)C(=O)C=C(C)C (stereo partly drawn) [SINULODURIN B]
Not Active: Activity (Vero)
inactive: Activity (Staphylococcus aureus) | Activity (Candida albicans) | Activity [1] | Activity (Cryptococcus neoformans) | Activity (Aspergillus fumigatus) | Activity (Pseudomonas aeruginosa) | Activity (Escherichia coli)
active: Activity (Homo sapiens [2]) | Activity (Homo sapiens [3]) | Activity (Homo sapiens [5]) | Activity (+SA cell [7]) | Activity (Homo sapiens [6])

C=C1C=C2[C@@H](C[C@@H]1O)[C@@H](C)CC[C@@H]2[C@@H](C)CCC=C(C)C
Not Active: Activity (Vero)
inactive: Activity (Staphylococcus aureus) | Activity (Candida albicans) | Activity [1] | Activity (Cryptococcus neoformans) | Activity (Aspergillus fumigatus) | Activity (Pseudomonas aeruginosa) | Activity (Escherichia coli)

C=C1C=C2[C@H](CC1)[C@@H](C)CC[C@@H]2[C@@H](C)CCC=C(C)C
Not Active: Activity (Vero)
inactive: Activity (Staphylococcus aureus) | Activity (Candida albicans) | Activity [1] | Activity (Cryptococcus neoformans) | Activity (Aspergillus fumigatus) | Activity (Pseudomonas aeruginosa) | Activity (Escherichia coli)

CC(C)=CCC/C(C)=C/CC/C(C)=C/CC[C@]1(C)CCc2cc(O)cc(C)c2O1 [DELTA-TOCOTRIENOL]
5.15: pIC50 [8]
